From ChEMBL document CHEMBL4270659, “Discovery and anti-inflammatory evaluation of benzothiazepinones (BTZs) as novel non-ATP competitive inhibitors of glycogen synthase kinase-3β (GSK-3β)” (Bioorg Med Chem, 2018)
Values belong to the compound of their own block, whether it stands above or below them. Activity calls are given as the source filed them. No cut-off for these calls is given here.

How the values were obtained:
[1] = target: T1, Glycogen synthase kinase-3 beta (Homo sapiens, UniProt P49841); test: Inhibition of human recombinant N-terminal His6-tagged human GSK-3beta expressed in Baculovirus infected SF9 cells using prephosphorylated-GS2 polypeptide as substrate after 30 mins by kinase-Glo reagent based luminescence assay
Summary of the method: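 GSK-3β was incubated with ATP and GS-2 substrate with or without compound. ATP remaining after the kinase reaction was quantified by Kinase-Glo luminescence. IC50 is the mean of triplicate experiments.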
Target sequence in this assay (P49841 whole entry): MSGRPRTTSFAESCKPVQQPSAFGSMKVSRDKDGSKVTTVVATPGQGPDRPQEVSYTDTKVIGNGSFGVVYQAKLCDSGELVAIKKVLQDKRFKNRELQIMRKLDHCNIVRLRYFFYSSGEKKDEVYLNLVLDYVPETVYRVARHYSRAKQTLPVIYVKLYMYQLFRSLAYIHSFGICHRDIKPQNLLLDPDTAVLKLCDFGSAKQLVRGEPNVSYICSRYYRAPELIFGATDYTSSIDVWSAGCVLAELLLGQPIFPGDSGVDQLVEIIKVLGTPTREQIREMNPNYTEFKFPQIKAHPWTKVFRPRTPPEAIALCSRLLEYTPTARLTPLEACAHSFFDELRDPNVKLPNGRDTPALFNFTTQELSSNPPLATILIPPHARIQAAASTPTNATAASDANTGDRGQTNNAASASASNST

[2] = target: Mast/stem cell growth factor receptor Kit (Homo sapiens) (UniProt P10721); test: Inhibition of human c-KIT at 100 uM
Chain of Mast/stem cell growth factor receptor Kit (Homo sapiens) (P10721 whole entry): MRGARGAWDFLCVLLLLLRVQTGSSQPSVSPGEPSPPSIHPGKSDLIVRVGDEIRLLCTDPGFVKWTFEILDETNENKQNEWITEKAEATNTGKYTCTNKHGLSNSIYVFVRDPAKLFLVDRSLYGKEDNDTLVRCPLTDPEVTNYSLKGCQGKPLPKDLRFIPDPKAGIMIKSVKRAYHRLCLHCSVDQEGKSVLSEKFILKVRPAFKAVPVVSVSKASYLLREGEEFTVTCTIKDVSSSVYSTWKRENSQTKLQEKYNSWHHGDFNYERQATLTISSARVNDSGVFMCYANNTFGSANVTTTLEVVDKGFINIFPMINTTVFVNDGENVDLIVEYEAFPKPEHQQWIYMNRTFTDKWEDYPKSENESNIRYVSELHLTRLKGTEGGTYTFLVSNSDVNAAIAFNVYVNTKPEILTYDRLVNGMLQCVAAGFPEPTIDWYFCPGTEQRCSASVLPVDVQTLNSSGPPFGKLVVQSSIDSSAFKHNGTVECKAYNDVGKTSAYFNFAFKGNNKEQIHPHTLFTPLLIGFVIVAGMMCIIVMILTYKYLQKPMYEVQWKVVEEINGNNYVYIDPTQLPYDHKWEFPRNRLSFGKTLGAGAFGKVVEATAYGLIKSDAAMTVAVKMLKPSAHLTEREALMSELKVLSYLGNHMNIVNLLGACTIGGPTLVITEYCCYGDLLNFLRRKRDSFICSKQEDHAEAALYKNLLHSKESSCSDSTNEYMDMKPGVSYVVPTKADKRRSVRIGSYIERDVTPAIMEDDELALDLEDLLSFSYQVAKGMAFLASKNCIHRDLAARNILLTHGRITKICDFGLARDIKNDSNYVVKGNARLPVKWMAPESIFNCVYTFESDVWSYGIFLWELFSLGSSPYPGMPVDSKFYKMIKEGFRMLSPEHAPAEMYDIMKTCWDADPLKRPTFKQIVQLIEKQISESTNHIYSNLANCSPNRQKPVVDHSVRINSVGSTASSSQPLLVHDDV
Summary of the method: (§1)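 Kinase selectivity panel run at 100 μM inhibitor. Activity is reported as % inhibition, the mean of two independent experiments.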

[3] = target: T1, Glycogen synthase kinase-3 beta; test: Non-ATP competitive inhibition of recombinant N-terminal His6-tagged human GSK-3beta expressed in Baculovirus infected SF9 cells at 20 to 30 uM using prephosphorylated-GS2 polypeptide as substrate after 30 mins by kinase-Glo reagent based luminescence assay
Summary of the method: (§2)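 Kinetic analysis used the same Kinase-Glo GSK-3β assay. Inhibitor was tested at fixed concentrations while one substrate (ATP or GS-2) was held constant and the other varied, and the data were plotted as double-reciprocal plots.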
Target sequence in this assay (P49841 whole entry, looked up): as the sequence (P49841 whole entry) above

[4] = target: Platelet-derived growth factor receptor beta (Homo sapiens) (UniProt P09619); test: Inhibition of human PDGFRbeta at 100 uM; summary of the method: as §1
[5] = target: Protein kinase C alpha type (Homo sapiens) (UniProt P17252); test: Inhibition of human PKCalpha at 100 uM; summary of the method: as §1
[6] = target: Fibroblast growth factor receptor 1 (Homo sapiens) (UniProt P11362); test: Inhibition of human FGFR1 at 100 uM; summary of the method: as §1
Chain of Fibroblast growth factor receptor 1 (Homo sapiens) (P11362 22-822 limits assumed): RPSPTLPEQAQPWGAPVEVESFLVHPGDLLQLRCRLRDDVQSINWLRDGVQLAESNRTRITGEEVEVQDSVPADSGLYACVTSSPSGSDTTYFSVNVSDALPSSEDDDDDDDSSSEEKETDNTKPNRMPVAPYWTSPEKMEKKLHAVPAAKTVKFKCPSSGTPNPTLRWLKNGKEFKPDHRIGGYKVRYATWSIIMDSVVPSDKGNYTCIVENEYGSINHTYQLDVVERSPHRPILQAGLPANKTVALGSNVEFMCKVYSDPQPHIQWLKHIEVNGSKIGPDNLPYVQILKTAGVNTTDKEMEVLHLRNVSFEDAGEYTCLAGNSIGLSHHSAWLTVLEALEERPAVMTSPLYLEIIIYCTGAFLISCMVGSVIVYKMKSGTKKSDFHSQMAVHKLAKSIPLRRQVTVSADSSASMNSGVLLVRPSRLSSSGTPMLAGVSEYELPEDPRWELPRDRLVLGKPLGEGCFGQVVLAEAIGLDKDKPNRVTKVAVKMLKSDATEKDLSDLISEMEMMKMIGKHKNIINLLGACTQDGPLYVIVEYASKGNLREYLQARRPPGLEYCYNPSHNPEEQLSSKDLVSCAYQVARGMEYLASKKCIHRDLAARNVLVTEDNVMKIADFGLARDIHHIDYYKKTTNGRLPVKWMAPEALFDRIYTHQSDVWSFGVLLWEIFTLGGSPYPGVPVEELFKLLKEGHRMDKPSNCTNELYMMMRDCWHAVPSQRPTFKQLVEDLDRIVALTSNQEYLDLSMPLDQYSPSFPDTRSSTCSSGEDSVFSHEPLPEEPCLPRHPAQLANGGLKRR

[7] = target: Cyclin-dependent kinase 1 (Homo sapiens) (UniProt P06493); test: Inhibition of human CDK1 at 100 uM; summary of the method: as §1
Chain of Cyclin-dependent kinase 1 (Homo sapiens) (P06493 whole entry, looked up): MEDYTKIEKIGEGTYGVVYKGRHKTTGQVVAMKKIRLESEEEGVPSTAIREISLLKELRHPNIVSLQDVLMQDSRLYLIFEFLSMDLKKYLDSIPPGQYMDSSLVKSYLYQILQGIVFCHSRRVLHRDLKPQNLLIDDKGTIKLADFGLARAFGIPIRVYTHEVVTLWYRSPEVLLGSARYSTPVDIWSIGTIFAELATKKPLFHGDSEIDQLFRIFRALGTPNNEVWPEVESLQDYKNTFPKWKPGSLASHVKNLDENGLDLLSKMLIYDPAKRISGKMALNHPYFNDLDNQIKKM

[8] = target: Casein kinase 2 (Homo sapiens) (UniProt P67870+P68400+P19784+Q8NEV1); test: Inhibition of human CK2 at 100 uM; format: protein assay; summary of the method: as §1
[9] = organism: Homo sapiens; test: Inhibition of human PKA at 100 uM; summary of the method: as §1
[10] = target: Vascular endothelial growth factor receptor 1 (Homo sapiens) (UniProt P17948); test: Inhibition of human Flt1 at 100 uM; summary of the method: as §1
[11] = target: Vascular endothelial growth factor receptor 2 (Homo sapiens) (UniProt P35968); test: Inhibition of human KDR at 100 uM; summary of the method: as §1
[12] = target: Proto-oncogene tyrosine-protein kinase receptor Ret (Homo sapiens) (UniProt P07949); test: Inhibition of human RET at 100 uM
Chain of Proto-oncogene tyrosine-protein kinase receptor Ret (Homo sapiens) (P07949 whole entry): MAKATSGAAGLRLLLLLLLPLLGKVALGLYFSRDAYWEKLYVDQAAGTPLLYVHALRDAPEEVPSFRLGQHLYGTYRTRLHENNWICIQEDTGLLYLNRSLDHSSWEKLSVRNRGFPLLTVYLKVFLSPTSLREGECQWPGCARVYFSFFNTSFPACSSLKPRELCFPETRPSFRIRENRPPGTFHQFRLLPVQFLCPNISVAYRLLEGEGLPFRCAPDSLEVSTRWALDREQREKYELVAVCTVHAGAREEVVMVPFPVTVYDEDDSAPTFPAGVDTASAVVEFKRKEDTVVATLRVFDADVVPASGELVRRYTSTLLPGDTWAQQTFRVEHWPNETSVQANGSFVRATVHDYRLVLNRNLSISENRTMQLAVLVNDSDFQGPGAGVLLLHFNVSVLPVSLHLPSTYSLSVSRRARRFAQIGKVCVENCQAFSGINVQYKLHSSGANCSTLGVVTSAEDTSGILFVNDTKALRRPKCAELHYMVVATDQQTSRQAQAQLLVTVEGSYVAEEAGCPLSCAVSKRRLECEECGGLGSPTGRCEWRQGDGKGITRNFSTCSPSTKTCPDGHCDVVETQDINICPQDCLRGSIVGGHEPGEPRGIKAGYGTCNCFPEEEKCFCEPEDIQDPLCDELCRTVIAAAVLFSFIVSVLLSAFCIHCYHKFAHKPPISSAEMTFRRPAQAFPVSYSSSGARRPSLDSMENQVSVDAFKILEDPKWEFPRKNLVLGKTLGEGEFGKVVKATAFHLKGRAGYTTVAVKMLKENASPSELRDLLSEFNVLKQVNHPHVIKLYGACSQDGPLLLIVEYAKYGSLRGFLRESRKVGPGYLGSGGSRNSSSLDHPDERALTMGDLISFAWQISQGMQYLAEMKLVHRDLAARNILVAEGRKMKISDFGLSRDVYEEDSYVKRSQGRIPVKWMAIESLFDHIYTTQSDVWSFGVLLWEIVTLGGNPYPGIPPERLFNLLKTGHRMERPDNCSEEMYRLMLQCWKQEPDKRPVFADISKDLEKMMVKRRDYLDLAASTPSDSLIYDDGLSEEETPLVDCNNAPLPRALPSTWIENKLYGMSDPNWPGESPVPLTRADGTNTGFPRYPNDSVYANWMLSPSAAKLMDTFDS

[13] = tested on: Mus musculus; test: Anti-inflammatory activity in C57BL/6 mouse lung injury model assessed reduction in lung tissue damage at 80 uM, ip administered 12 hrs prior to LPS challenge and measured after 24 hrs by Hematoxylin and eosin staining-based light microscopic analysis; format: functional; set-up: scale not given: the % may be the effect or the level left
Summary of the method: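 C57BL/6 mice received compound (80 μM) or PBS ip, followed 12 h later by LPS (10 mg/kg ip). At 24 h after LPS, lungs were fixed, embedded, sectioned and H&E stained. Hemorrhage, edema, interstitial inflammatory cell infiltration, hyaline membrane and atelectasis were each graded 0–4 to give an injury score. Mean ± SEM, n = 5 mice.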

[14] = tested on: Mus musculus; test: Anti-inflammatory activity in C57BL/6 mouse lung injury model assessed as inhibition of IL-1beta mRNA expression level at 80 uM, ip administered 12 hrs prior to LPS challenge and measured after 24 hrs by qRT-PCR analysis; format: functional
[15] = tested on: Mus musculus; test: Anti-inflammatory activity in C57BL/6 mouse lung injury model assessed as inhibition of IL-6 mRNA expression level at 80 uM, ip administered 12 hrs prior to LPS challenge and measured after 24 hrs by qRT-PCR analysis; format: functional
[16] = tested on: Mus musculus; test: In vivo inhibition of GSK-3beta in C57BL/6 mouse lung injury model assessed as upregulation of SIRT1 expression in lung at 80 uM, ip administered 12 hrs prior to LPS challenge and measured after 24 hrs by Western blot analysis relative to control; format: functional
Summary of the method: (§3)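 Mice were pretreated ip with compound (80 μM) or PBS, and LPS (10 mg/kg ip) was given 12 h later. Lungs were collected 24 h post-LPS, and p-GSK-3β and SIRT1 were detected by Western blot. Values are means ± SE of 4 independent experiments.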

[17] = target: Proto-oncogene tyrosine-protein kinase Src (Homo sapiens) (UniProt P12931); settings: at 100 µM
Chain of Proto-oncogene tyrosine-protein kinase Src (Homo sapiens) (P12931 2-536 limits assumed): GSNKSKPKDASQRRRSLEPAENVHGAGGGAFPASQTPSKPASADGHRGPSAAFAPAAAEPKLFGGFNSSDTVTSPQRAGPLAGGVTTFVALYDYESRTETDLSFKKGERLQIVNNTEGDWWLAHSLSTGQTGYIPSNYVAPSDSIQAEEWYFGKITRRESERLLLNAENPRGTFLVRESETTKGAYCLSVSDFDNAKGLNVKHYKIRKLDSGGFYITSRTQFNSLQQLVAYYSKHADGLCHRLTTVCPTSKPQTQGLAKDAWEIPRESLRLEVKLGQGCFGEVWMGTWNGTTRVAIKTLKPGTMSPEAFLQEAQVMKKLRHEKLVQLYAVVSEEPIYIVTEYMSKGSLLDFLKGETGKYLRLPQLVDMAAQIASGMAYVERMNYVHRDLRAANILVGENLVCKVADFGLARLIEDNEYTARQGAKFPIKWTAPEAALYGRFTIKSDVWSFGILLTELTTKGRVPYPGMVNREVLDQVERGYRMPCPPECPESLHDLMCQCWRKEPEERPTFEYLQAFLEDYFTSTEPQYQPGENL

[18] = target: Tyrosine-protein kinase ABL1 (Homo sapiens) (UniProt P00519); settings: at 100 µM
[19] = target: T1, Glycogen synthase kinase-3 beta; test: Non-ATP competitive inhibition of recombinant N-terminal His6-tagged human GSK-3beta expressed in Baculovirus infected SF9 cells at 15 to 25 uM using prephosphorylated-GS2 polypeptide as substrate after 30 mins by kinase-Glo reagent based luminescence assay; summary of the method: as §2
Target sequence in this assay (P49841 whole entry, looked up): as the sequence (P49841 whole entry) above

[20] = target: Platelet-derived growth factor receptor alpha (Homo sapiens) (UniProt P16234); test: Inhibition of human PDGFRalpha at 100 uM; summary of the method: as §1
[21] = target: Receptor tyrosine-protein kinase erbB-4 (Homo sapiens) (UniProt Q15303); test: Inhibition of human ErbB4 at 100 uM; summary of the method: as §1
[22] = tested on: Mus musculus; test: In vivo inhibition of GSK-3beta in C57BL/6 mouse lung injury model assessed as upregulation of LPS-induced phosphorylation at Ser9 residue in lung at 80 uM, ip administered 12 hrs prior to LPS challenge and measured after 24 hrs by Western blot analysis relative to control; format: functional; summary of the method: as §3

Compound: O=C(c1ccc(C2CC(=O)N(Cc3ccccc3[N+](=O)[O-])c3ccccc3S2)cc1)N1CCCCC1 (stereo unspecified)
- IC50 [1]: 49 µM

Compound: COC(=O)c1ccccc1C1CC(=O)N(Cc2ccccc2[N+](=O)[O-])c2ccccc2S1 (stereo unspecified)
- IC50 [1]: 80 µM

Compound: COC(=O)c1ccc(C2CC(=O)N(Cc3ccccc3[N+](=O)[O-])c3ccccc3S2)cc1 (stereo unspecified)
- IC50 [1]: 35 µM

Compound: CCN(CC)C(=O)c1ccc(C2CC(=O)N(Cc3ccccc3[N+](=O)[O-])c3ccccc3S2)cc1 (stereo unspecified)
- IC50 [1]: 90 µM

Compound: CCN(CC)CCNC(=O)c1c(C)[nH]c(/C=C2\C(=O)Nc3ccc(F)cc32)c1C
- inhibition [2]: 49.4%

Compound: O=C(NC1CCCCC1)c1ccc(C2CC(=O)N(Cc3ccccc3[N+](=O)[O-])c3ccccc3S2)cc1 (stereo unspecified)
- IC50 [1]: 32 µM

Compound: NC(=O)c1ccccc1CN1C(=O)CC(c2ccc(C(=O)NCc3ccccc3)cc2)Sc2ccccc21 (stereo unspecified)
- IC50 [1]: 100 µM

Compound: O=C(NCc1ccco1)c1ccc(C2CC(=O)N(Cc3ccccc3[N+](=O)[O-])c3ccccc3S2)cc1 (stereo unspecified)
- IC50 [1]: 27 µM

Compound: COC(=O)c1cccc(C2CC(=O)N(Cc3ccccc3[N+](=O)[O-])c3ccccc3S2)c1 (stereo unspecified)
- IC50 [1]: 66 µM

Compound: O=C(NCc1ccc(Cl)cc1)c1ccc(C2CC(=O)N(Cc3ccccc3[N+](=O)[O-])c3ccccc3S2)cc1 (stereo unspecified)
- IC50 [1]: 33 µM

Compound: O=C(NCc1ccccn1)c1ccc(C2CC(=O)N(Cc3ccccc3[N+](=O)[O-])c3ccccc3S2)cc1 (stereo unspecified)
- IC50 [1]: 75 µM

Compound: CC(C)(C)NC(=O)c1ccc(C2CC(=O)N(Cc3ccccc3[N+](=O)[O-])c3ccccc3S2)cc1 (stereo unspecified)
- IC50 [1]: 48 µM

Compound: O=C1CC(c2ccc(-c3ccccc3)cc2)Sc2ccccc2N1Cc1ccccc1[N+](=O)[O-] (stereo unspecified)
- IC50 [1]: 51 µM

Compound: N#Cc1ccc(C2CC(=O)N(Cc3ccccc3[N+](=O)[O-])c3ccccc3S2)cc1 (stereo unspecified)
- IC50 [1]: 45 µM

Compound: O=C(NC1CC1)c1ccc(C2CC(=O)N(Cc3ccccc3[N+](=O)[O-])c3ccccc3S2)cc1 (stereo unspecified)
- IC50 [1]: > 100 µM

Compound: CN1CCN(C(=O)c2ccc(C3CC(=O)N(Cc4ccccc4[N+](=O)[O-])c4ccccc4S3)cc2)CC1 (stereo unspecified)
- IC50 [1]: > 100 µM

Compound: O=C(Nc1ccccn1)c1ccc(C2CC(=O)N(Cc3ccccc3[N+](=O)[O-])c3ccccc3S2)cc1 (stereo unspecified)
- IC50 [1]: 35 µM

Compound: O=C(NCc1ccccc1)c1ccc(C2CC(=O)N(Cc3ccccc3[N+](=O)[O-])c3ccccc3S2)cc1 (stereo unspecified)
- IC50 [1]: 28 µM
- inhibition [19]: Active
- inhibition [20]: 7.2%
- inhibition [4]: 5.5%
- inhibition [5]: 12%
- inhibition [6]: 13.5%
- inhibition [7]: 16%
- inhibition [2]: 28%
- inhibition [8]: 20%
- inhibition [9]: 0%
- inhibition [10]: 6.8%
- inhibition [21]: 12.2%
- inhibition [12]: 68%
- Activity [13]: 65%
- inhibition (INH) [14]: 43.18%
- inhibition (INH) [15]: 38.16%
- fold change (FC) [22]: 1.42
- fold change (FC) [16]: 1.93
- inhibition [17]: 7.2%
- inhibition [18]: 0%

Compound: O=C(NCc1cccc(Cl)c1)c1ccc(C2CC(=O)N(Cc3ccccc3[N+](=O)[O-])c3ccccc3S2)cc1 (stereo unspecified)
- IC50 [1]: 35 µM

Continued, in another order:

- IC50 [1]: 21 µM
Compound: O=C(NCCc1ccccc1)c1ccc(C2CC(=O)N(Cc3ccccc3[N+](=O)[O-])c3ccccc3S2)cc1 (stereo unspecified)

- IC50 [1]: 22 µM
Compound: CCCCNC(=O)c1ccc(C2CC(=O)N(Cc3ccccc3[N+](=O)[O-])c3ccccc3S2)cc1 (stereo unspecified)

- IC50 [1]: 18 µM
Compound: Cc1ccc(CNC(=O)c2ccc(C3CC(=O)N(Cc4ccccc4[N+](=O)[O-])c4ccccc4S3)cc2)cc1 (stereo unspecified)

- IC50 [1]: 27 µM
Compound: COc1ccc(CNC(=O)c2ccc(C3CC(=O)N(Cc4ccccc4[N+](=O)[O-])c4ccccc4S3)cc2)cc1 (stereo unspecified)

- IC50 [1]: 25 µM
Compound: O=C(NCc1ccc(Br)cc1)c1ccc(C2CC(=O)N(Cc3ccccc3[N+](=O)[O-])c3ccccc3S2)cc1 (stereo unspecified)

- IC50 [1]: 20 µM
Compound: O=C(NCc1ccccc1F)c1ccc(C2CC(=O)N(Cc3ccccc3[N+](=O)[O-])c3ccccc3S2)cc1 (stereo unspecified)

- IC50 [1]: 19 µM
Compound: O=C(NCc1cccc(F)c1)c1ccc(C2CC(=O)N(Cc3ccccc3[N+](=O)[O-])c3ccccc3S2)cc1 (stereo unspecified)

- IC50 [1]: 17 µM
Compound: CS(=O)(=O)Nc1ccccc1CN1C(=O)CC(c2ccc(C(=O)NCc3cccc(Cl)c3)cc2)Sc2ccccc21 (stereo unspecified)

- IC50 [1]: 25 µM
- inhibition [3]: Active
- inhibition [4]: 41.2%
- inhibition [5]: 2%
- inhibition [6]: 5.4%
- inhibition [7]: 22%
- inhibition [8]: -6%
- inhibition [9]: -7%
- inhibition [10]: 8.9%
- inhibition [11]: 8.7%
- inhibition [12]: 18.5%
- inhibition [17]: 0%
- inhibition [18]: 46.6%
Compound: O=C1CC(c2ccc(C(=O)NCc3cccc(Cl)c3)cc2)Sc2ccccc2N1 (stereo unspecified)
- Activity [13]: 49%
- inhibition (INH) [14]: 28.84%
- inhibition (INH) [15]: 24.35%
- fold change (FC) [16]: 1.34

- IC50 [1]: 18 µM
Compound: CS(=O)(=O)c1cccc(N2C(=O)CC(c3ccc(C(=O)NCc4cccc(Cl)c4)cc3)Sc3ccccc32)c1 (stereo unspecified)

- IC50 [1]: 18 µM
Compound: O=C(NCc1ccc(F)cc1)c1ccc(C2CC(=O)N(Cc3ccccc3[N+](=O)[O-])c3ccccc3S2)cc1 (stereo unspecified)

- IC50 [1]: 20 µM
Compound: Cc1ccc(C2CC(=O)N(Cc3ccccc3[N+](=O)[O-])c3ccccc3S2)cc1 (stereo unspecified)
